Experiments:
Format in all cases: functional
Homo sapiens [1] = organism: Homo sapiens; test: In vitro inhibitory activity on platelet aggregation induced by arachidonic acid (AA)
Summary of the method: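 Platelets were preincubated 1 min at 37 °C with test sample or 0.5% DMSO. Aggregation was then triggered with arachidonic acid 100. Aspirin and indomethacin served as positive controls.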

Homo sapiens [2] = organism: Homo sapiens; test: In vitro inhibitory activity of compound 100 (ug/ml) on platelet aggregation induced by PAF
Summary of the method: (§1)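 Platelets were preincubated with test sample or 0.5% DMSO vehicle at 37 °C for 1 min. Aggregation was then triggered by one inducer: thrombin 0.1 U/mL, arachidonic acid 100, collagen 10, or PAF 2 ng/mL. Read-out was percent aggregation, reported as mean±SE with n=3–6.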

Homo sapiens [3] = organism: Homo sapiens; test: In vitro inhibitory activity of compound 5 (ug/ml) on platelet aggregation induced by AA; summary of the method: as §1
Homo sapiens [4] = organism: Homo sapiens; test: In vitro inhibitory activity of compound on platelet aggregation induced by collagen; summary of the method: as §1
Homo sapiens [5] = organism: Homo sapiens; test: In vitro inhibitory activity of control on platelet aggregation induced by thrombin; summary of the method: as §1
Homo sapiens [6] = organism: Homo sapiens; test: In vitro inhibitory activity of compound 10 (ug/ml) on platelet aggregation induced by collagen; summary of the method: as §1
Homo sapiens [7] = organism: Homo sapiens; test: In vitro inhibitory activity of compound 100 (ug/ml) on platelet aggregation induced by AA; summary of the method: as §1
Homo sapiens [8] = organism: Homo sapiens; test: In vitro inhibitory activity of compound 5 (ug/ml) on platelet aggregation induced by collagen; summary of the method: as §1
Homo sapiens [9] = organism: Homo sapiens; test: In vitro inhibitory activity of compound 100 (ug/ml) on platelet aggregation induced by thrombin; summary of the method: as §1
Homo sapiens [10] = organism: Homo sapiens; test: In vitro inhibitory activity of control on platelet aggregation induced by PAF; summary of the method: as §1
Homo sapiens [11] = organism: Homo sapiens; test: In vitro inhibitory activity of control on platelet aggregation induced by AA; summary of the method: as §1
Homo sapiens [12] = organism: Homo sapiens; test: In vitro inhibitory activity of compound 0.2 (ug/ml) on platelet aggregation induced by collagen; summary of the method: as §1
Homo sapiens [13] = organism: Homo sapiens; test: In vitro inhibitory activity of compound 0.5 (ug/ml) on platelet aggregation induced by collagen; summary of the method: as §1
Homo sapiens [14] = organism: Homo sapiens; test: In vitro inhibitory activity of compound 2 (ug/ml) on platelet aggregation induced by collagen; summary of the method: as §1
Homo sapiens [15] = organism: Homo sapiens; test: In vitro inhibitory activity of compound 100 (ug/ml) on platelet aggregation induced by collagen; summary of the method: as §1
Homo sapiens [16] = organism: Homo sapiens; test: In vitro inhibitory activity of compound 1 (ug/ml) on platelet aggregation induced by AA; summary of the method: as §1
Homo sapiens [17] = organism: Homo sapiens; test: In vitro inhibitory activity of compound 1 (ug/ml) on platelet aggregation induced by collagen; summary of the method: as §1
Homo sapiens [18] = organism: Homo sapiens; test: In vitro inhibitory activity of compound 0.5 (ug/ml) on platelet aggregation induced by AA; summary of the method: as §1
Homo sapiens [19] = organism: Homo sapiens; test: In vitro inhibitory activity of compound 2 (ug/ml) on platelet aggregation induced by AA; summary of the method: as §1
Homo sapiens [20] = organism: Homo sapiens; test: In vitro inhibitory activity of compound 0.2 (ug/ml) on platelet aggregation induced by AA; summary of the method: as §1
Homo sapiens [21] = organism: Homo sapiens; test: In vitro inhibitory activity of control on platelet aggregation induced by collagen; summary of the method: as §1
Homo sapiens [22] = organism: Homo sapiens; test: In vitro inhibitory activity of compound 0.1 (ug/ml) on platelet aggregation induced by collagen; summary of the method: as §1
Homo sapiens [23] = organism: Homo sapiens; test: Potent antiplatelet activity was evaluated
Homo sapiens [24] = organism: Homo sapiens; test: In vitro inhibitory activity of compound 20 (ug/ml) on platelet aggregation induced by PAF; summary of the method: as §1
Homo sapiens [25] = organism: Homo sapiens; test: In vitro inhibitory activity of compound 0.1 (ug/ml) on platelet aggregation induced by AA; summary of the method: as §1
Homo sapiens [26] = organism: Homo sapiens; test: In vitro inhibitory activity of compound 50 (ug/ml) on platelet aggregation induced by PAF; summary of the method: as §1

CCc1cccc2nc(-c3ccccc3)cc(OC)c12
IC50 (Homo sapiens [1]): 80 nM

CCOC(=O)CCCCOc1cc(-c2ccccc2)nc2cccc(CC)c12
IC50 (Homo sapiens [1]): 530 nM

CC(=O)Oc1ccccc1C(=O)O [ASPIRIN]
IC50 (Homo sapiens [1]): 20000 nM

CCOC(=O)CCCOc1cc(-c2ccccc2)nc2cccc(CC)c12
IC50 (Homo sapiens [1]): 1540 nM

CCOc1cc(-c2ccccc2)nc2cccc(CC)c12
IC50 (Homo sapiens [1]): 140 nM

CCOC(=O)COc1cc(-c2ccccc2)nc2cccc(CC)c12
IC50 (Homo sapiens [1]): 780 nM

O=C(O)COc1cc(-c2ccccc2)nc2ccccc12
IC50 (Homo sapiens [1]): 35600 nM

CCOc1cc(-c2ccccc2)nc2cc(CC)ccc12
IC50 (Homo sapiens [1]): 3970 nM

CCOc1cc(-c2ccccc2)nc2ccccc12
Aggregation (Homo sapiens [2]): 63.8%
Aggregation (Homo sapiens [3]): 0%
IC50 (Homo sapiens [4]): 3610 nM
Aggregation (Homo sapiens [5]): 92.5%
Aggregation (Homo sapiens [6]): 5.9%
Aggregation (Homo sapiens [7]): 0%
Aggregation (Homo sapiens [8]): 15.9%
IC50 (Homo sapiens [1]): 2010 nM
Aggregation (Homo sapiens [9]): 80%
Aggregation (Homo sapiens [10]): 92%
Aggregation (Homo sapiens [11]): 90.9%
Aggregation (Homo sapiens [12]): 78.5%
Aggregation (Homo sapiens [13]): 43.5%
Aggregation (Homo sapiens [14]): 28.4%
Aggregation (Homo sapiens [15]): 0%
Aggregation (Homo sapiens [16]): 4.3%
Aggregation (Homo sapiens [17]): 36.3%
Aggregation (Homo sapiens [18]): 23.1%
Aggregation (Homo sapiens [19]): 1.7%
Aggregation (Homo sapiens [20]): 86.4%
Aggregation (Homo sapiens [21]): 89.2%
Aggregation (Homo sapiens [22]): 85.9%

CCc1cccc2nc(-c3ccccc3)cc(O)c12
IC50 (Homo sapiens [23]): 150 nM

COc1ccc2c(c1)c(CC(=O)O)c(C)n2C(=O)c1ccc(Cl)cc1 [INDOMETHACIN]
IC50 (Homo sapiens [1]): 250 nM

CCNC(=O)COc1cc(-c2ccccc2)nc2cccc(CC)c12
IC50 (Homo sapiens [1]): 600 nM

CCc1cccc2c1c(=O)cc(-c1ccccc1)n2C
IC50 (Homo sapiens [1]): 30000 nM

CCc1cccc2nc(-c3ccccc3)cc(OCC(=O)NC)c12
IC50 (Homo sapiens [1]): 1880 nM

CCOC(=O)COc1cc(-c2ccccc2)nc2ccccc12
IC50 (Homo sapiens [1]): 13900 nM

COc1cc(-c2ccccc2)nc2ccccc12
Aggregation (Homo sapiens [2]): 0%
Aggregation (Homo sapiens [24]): 87.2%
IC50 (Homo sapiens [4]): 1700 nM
Aggregation (Homo sapiens [5]): 92.5%
Aggregation (Homo sapiens [7]): 0%
Aggregation (Homo sapiens [8]): 0%
Aggregation (Homo sapiens [25]): 90.8%
IC50 (Homo sapiens [1]): 2130 nM
Aggregation (Homo sapiens [9]): 56.8%
Aggregation (Homo sapiens [10]): 92%
Aggregation (Homo sapiens [11]): 90.9%
Aggregation (Homo sapiens [14]): 9.4%
Aggregation (Homo sapiens [26]): 65.8%
Aggregation (Homo sapiens [15]): 0%
Aggregation (Homo sapiens [16]): 9.3%
Aggregation (Homo sapiens [17]): 18.5%
Aggregation (Homo sapiens [18]): 53.4%
Aggregation (Homo sapiens [19]): 0%
Aggregation (Homo sapiens [20]): 86%
Aggregation (Homo sapiens [21]): 89.2%
